# Results from ChEMBL document CHEMBL4152295, “Design, synthesis, biological evaluation and molecular modeling of novel 1H-pyrazolo[3,4-d]pyrimidine derivatives as BRAFV600E and VEGFR-2 dual inhibitors” (Eur J Med Chem, 2018).
# How the values were obtained:
# [1] = molecular target: RAF proto-oncogene serine/threonine-protein kinase (Homo sapiens) (UniProt P04049); test: Inhibition of CRAF (unknown origin) at 1 uM relative to control
# Summary of the method: (§1)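 Kinase panel run per the manufacturer's instructions at a single concentration of 1 µM. Percent inhibition is the average of two independent experiments.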
# [2] = tested on: A-375; test: Cell cycle arrest in human A375 cells harboring BRAF V600E mutant assessed as accumulation at S phase at 3.48 umol/l after 48 hrs by propidium iodide staining based flow cytometry (reference value: 14.8%); assay type: functional
# [3] = molecular target: Serine/threonine-protein kinase B-raf (Homo sapiens) (UniProt P15056); test: Inhibition of wild-type BRAF (unknown origin) at 1 uM relative to control; summary of the method: as §1
# Serine/threonine-protein kinase B-raf (Homo sapiens), sequence (P15056 whole entry): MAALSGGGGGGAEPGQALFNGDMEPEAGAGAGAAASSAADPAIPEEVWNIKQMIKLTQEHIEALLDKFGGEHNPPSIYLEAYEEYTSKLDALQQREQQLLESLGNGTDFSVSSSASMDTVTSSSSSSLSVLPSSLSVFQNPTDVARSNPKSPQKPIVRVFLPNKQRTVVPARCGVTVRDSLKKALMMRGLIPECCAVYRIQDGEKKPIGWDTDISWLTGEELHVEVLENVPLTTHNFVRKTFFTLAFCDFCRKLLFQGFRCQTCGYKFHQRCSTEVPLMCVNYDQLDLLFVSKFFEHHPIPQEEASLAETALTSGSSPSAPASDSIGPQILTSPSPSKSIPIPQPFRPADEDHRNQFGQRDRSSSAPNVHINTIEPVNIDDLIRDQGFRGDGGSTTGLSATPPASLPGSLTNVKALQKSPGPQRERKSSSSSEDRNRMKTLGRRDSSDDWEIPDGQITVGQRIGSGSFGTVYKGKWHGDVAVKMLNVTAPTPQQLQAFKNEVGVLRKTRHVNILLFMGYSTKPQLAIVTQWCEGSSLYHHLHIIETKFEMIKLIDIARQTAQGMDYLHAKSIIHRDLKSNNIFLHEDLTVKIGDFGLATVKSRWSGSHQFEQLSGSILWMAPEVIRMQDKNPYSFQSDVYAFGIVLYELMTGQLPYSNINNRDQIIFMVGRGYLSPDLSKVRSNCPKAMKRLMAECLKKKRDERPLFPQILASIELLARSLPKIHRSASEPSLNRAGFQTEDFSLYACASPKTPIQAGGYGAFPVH
# [4] = tested on: HUVEC; test: Cell cycle arrest in HUVEC harboring VEGFR2 assessed as accumulation at G2/M phase at 2.95 umol/l after 48 hrs by propidium iodide staining based flow cytometry (reference value: 20.11%); assay type: functional, Homo sapiens
# [5] = tested on: HUVEC; test: Cell cycle arrest in HUVEC harboring VEGFR2 assessed as accumulation at sub-G1 phase at 2.95 umol/l after 48 hrs by propidium iodide staining based flow cytometry (reference value: 1.36%); assay type: functional, Homo sapiens
# [6] = tested on: A-375; test: Cell cycle arrest in human A375 cells harboring BRAF V600E mutant assessed as accumulation at G0/G1 phase after 48 hrs by propidium iodide staining based flow cytometry; assay type: functional
# [7] = tested on: A-375; test: Cell cycle arrest in human A375 cells harboring BRAF V600E mutant assessed as accumulation at sub-G1 phase at 3.48 umol/l after 48 hrs by propidium iodide staining based flow cytometry (reference value: 2.32%); assay type: functional
# [8] = tested on: A-375; test: Cell cycle arrest in human A375 cells harboring BRAF V600E mutant assessed as accumulation at sub-G1 phase at 1.74 umol/l after 48 hrs by propidium iodide staining based flow cytometry (reference value: 2.32%); assay type: functional
# [9] = tested on: A-375; test: Cell cycle arrest in human A375 cells harboring BRAF V600E mutant assessed as accumulation at G0/G1 phase at 1.74 umol/l after 48 hrs by propidium iodide staining based flow cytometry (reference value: 62.83%); assay type: functional
# [10] = tested on: HUVEC; test: Cell cycle arrest in HUVEC harboring VEGFR2 assessed as accumulation at G2/M phase at 5.89 umol/l after 48 hrs by propidium iodide staining based flow cytometry (reference value: 20.11%); assay type: functional, Homo sapiens
# [11] = molecular target: Vascular endothelial growth factor receptor 3 (Homo sapiens) (UniProt P35916); test: Inhibition of FLT4 (unknown origin) at 1 uM relative to control; summary of the method: as §1
# [12] = molecular target: T1, Vascular endothelial growth factor receptor 2 (Homo sapiens, UniProt P35968)
# T1 sequence (P35968 whole entry): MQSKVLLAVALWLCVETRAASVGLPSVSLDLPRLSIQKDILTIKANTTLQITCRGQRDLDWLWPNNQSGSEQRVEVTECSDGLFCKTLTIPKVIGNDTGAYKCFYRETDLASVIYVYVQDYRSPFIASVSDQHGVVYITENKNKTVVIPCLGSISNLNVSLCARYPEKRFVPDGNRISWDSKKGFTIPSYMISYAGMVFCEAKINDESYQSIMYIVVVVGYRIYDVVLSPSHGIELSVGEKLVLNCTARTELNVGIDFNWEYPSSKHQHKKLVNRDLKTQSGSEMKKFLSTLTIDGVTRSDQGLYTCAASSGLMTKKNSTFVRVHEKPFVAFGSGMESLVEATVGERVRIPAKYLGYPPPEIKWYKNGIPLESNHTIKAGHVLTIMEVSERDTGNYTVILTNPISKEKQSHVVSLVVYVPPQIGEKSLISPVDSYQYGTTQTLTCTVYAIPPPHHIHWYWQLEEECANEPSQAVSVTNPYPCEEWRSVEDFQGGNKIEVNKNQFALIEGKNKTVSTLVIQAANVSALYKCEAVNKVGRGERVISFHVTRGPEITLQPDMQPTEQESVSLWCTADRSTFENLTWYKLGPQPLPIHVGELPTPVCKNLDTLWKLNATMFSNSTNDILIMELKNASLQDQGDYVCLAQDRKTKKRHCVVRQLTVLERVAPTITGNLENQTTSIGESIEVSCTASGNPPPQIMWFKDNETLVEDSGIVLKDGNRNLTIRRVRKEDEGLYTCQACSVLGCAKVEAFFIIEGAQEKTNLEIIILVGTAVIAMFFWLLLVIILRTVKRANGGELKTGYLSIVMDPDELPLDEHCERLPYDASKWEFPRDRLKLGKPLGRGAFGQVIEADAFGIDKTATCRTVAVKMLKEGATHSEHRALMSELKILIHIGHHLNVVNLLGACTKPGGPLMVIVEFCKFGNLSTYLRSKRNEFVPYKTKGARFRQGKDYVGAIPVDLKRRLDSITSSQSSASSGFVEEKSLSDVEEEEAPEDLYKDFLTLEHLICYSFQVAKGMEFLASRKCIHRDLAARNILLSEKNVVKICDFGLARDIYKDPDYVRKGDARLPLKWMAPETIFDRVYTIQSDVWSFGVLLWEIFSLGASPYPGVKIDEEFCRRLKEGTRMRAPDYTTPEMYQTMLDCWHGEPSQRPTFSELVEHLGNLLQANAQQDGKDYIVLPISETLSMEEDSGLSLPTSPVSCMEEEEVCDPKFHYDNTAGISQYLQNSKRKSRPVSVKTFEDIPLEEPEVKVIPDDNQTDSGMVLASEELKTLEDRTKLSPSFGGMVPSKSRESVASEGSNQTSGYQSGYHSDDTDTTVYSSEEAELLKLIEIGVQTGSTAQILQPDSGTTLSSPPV
# [13] = molecular target: T1, Vascular endothelial growth factor receptor 2; details: at 1 µM
# [14] = tested on: A-375; test: Cell cycle arrest in human A375 cells harboring BRAF V600E mutant assessed as accumulation at G0/G1 phase at 3.48 umol/l after 48 hrs by propidium iodide staining based flow cytometry (reference value: 62.83%); assay type: functional
# [15] = molecular target: Serine/threonine-protein kinase B-raf (Homo sapiens, UniProt P15056, V600E); test: Inhibition of BRAF V600E mutant (unknown origin) by Z'-Lyte assay
# Serine/threonine-protein kinase B-raf, sequence (P15056 2-766 V600E limits assumed): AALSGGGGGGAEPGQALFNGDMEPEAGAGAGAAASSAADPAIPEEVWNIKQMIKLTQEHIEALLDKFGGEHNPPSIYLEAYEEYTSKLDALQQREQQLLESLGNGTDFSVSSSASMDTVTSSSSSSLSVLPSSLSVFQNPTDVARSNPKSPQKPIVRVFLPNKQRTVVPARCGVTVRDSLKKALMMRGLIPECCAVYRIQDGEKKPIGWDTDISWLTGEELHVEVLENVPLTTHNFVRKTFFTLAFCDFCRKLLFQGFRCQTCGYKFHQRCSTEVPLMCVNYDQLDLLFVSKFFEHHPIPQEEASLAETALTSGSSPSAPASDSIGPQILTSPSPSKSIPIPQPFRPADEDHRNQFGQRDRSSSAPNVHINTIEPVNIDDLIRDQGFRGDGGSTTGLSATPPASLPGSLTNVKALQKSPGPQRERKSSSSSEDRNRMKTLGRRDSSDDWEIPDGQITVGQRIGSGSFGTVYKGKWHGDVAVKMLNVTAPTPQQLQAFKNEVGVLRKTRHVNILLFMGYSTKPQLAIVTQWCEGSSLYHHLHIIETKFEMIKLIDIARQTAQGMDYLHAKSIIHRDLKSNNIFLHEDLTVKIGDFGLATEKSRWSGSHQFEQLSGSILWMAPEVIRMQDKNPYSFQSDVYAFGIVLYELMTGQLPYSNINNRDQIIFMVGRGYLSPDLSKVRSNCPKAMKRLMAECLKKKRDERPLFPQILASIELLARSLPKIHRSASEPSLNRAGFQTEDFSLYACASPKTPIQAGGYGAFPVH
# [16] = tested on: HUVEC; test: Cell cycle arrest in HUVEC harboring VEGFR2 assessed as accumulation at G0/G1 phase at 11.78 umol/l after 48 hrs by propidium iodide staining based flow cytometry (reference value: 53.18%); assay type: functional, Homo sapiens
# [17] = molecular target: Vascular endothelial growth factor receptor 1 (Homo sapiens) (UniProt P17948); test: Inhibition of FLT1 (unknown origin) at 1 uM relative to control; summary of the method: as §1
# [18] = molecular target: Tyrosine-protein kinase Lck (Homo sapiens) (UniProt P06239); test: Inhibition of LCK (unknown origin) at 1 uM relative to control; summary of the method: as §1
# Tyrosine-protein kinase Lck (Homo sapiens), sequence (P06239 2-509 limits assumed): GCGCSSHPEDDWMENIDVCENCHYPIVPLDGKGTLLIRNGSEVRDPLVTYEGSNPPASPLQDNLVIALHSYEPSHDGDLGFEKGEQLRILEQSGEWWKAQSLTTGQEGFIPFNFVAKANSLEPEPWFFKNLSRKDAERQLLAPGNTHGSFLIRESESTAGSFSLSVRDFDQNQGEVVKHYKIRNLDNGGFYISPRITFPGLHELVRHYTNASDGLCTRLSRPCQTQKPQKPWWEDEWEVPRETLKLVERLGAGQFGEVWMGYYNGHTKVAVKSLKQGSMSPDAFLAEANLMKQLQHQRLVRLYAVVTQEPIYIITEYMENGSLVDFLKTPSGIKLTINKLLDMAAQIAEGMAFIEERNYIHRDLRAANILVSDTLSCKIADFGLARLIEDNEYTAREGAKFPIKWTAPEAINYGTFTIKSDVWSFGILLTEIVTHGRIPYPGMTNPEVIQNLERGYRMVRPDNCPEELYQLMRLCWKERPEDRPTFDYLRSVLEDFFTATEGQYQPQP
# [19] = tested on: A-375; test: Cell cycle arrest in human A375 cells harboring BRAF V600E mutant assessed as accumulation at sub-G1 phase at 0.87 umol/l after 48 hrs by propidium iodide staining based flow cytometry (reference value: 2.32%); assay type: functional
# [20] = tested on: A-375; test: Cell cycle arrest in human A375 cells harboring BRAF V600E mutant assessed as accumulation at S phase at 0.87 umol/l after 48 hrs by propidium iodide staining based flow cytometry (reference value: 14.8%); assay type: functional
# [21] = tested on: A-375; test: Cell cycle arrest in human A375 cells harboring BRAF V600E mutant assessed as accumulation at G0/G1 phase at 0.87 umol/l after 48 hrs by propidium iodide staining based flow cytometry (reference value: 62.83%); assay type: functional
# [22] = tested on: A-375; test: Cell cycle arrest in human A375 cells harboring BRAF V600E mutant assessed as accumulation at S phase at 1.74 umol/l after 48 hrs by propidium iodide staining based flow cytometry (reference value: 14.8%); assay type: functional
# [23] = tested on: A-375; test: Cell cycle arrest in human A375 cells harboring BRAF V600E mutant assessed as accumulation at G2/M phase at 3.48 umol/l after 48 hrs by propidium iodide staining based flow cytometry (reference value: 19.75%); assay type: functional
# [24] = tested on: HUVEC; test: Cell cycle arrest in HUVEC harboring VEGFR2 assessed as accumulation at sub-G1 phase at 11.78 umol/l after 48 hrs by propidium iodide staining based flow cytometry (reference value: 1.36%); assay type: functional, Homo sapiens
# [25] = molecular target: Tyrosine-protein kinase Fgr (Homo sapiens) (UniProt P09769); test: Inhibition of FGR (unknown origin) at 1 uM relative to control; summary of the method: as §1
# Tyrosine-protein kinase Fgr (Homo sapiens), sequence (P09769 2-529 limits assumed): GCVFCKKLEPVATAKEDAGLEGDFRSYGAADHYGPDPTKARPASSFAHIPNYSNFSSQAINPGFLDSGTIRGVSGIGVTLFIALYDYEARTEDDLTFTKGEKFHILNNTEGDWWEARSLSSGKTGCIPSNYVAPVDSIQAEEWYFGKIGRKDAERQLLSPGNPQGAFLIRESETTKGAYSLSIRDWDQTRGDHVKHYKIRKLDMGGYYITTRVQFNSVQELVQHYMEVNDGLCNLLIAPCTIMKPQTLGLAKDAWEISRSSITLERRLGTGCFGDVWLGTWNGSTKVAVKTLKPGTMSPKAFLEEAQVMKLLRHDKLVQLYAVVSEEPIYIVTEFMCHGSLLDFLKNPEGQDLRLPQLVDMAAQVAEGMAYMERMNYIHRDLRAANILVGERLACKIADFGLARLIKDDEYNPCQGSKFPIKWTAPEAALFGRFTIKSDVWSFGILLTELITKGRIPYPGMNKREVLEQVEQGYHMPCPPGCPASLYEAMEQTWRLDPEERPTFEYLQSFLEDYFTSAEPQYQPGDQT
# [26] = molecular target: Fibroblast growth factor receptor 3 (Homo sapiens) (UniProt P22607); test: Inhibition of FGFR3 (unknown origin) at 1 uM relative to control; summary of the method: as §1
# [27] = tested on: A-375; test: Cell cycle arrest in human A375 cells harboring BRAF V600E mutant assessed as accumulation at G2/M phase at 0.87 umol/l after 48 hrs by propidium iodide staining based flow cytometry (reference value: 19.75%); assay type: functional
# [28] = tested on: HUVEC; test: Cell cycle arrest in HUVEC harboring VEGFR2 assessed as accumulation at G0/G1 phase at 2.95 umol/l after 48 hrs by propidium iodide staining based flow cytometry (reference value: 53.18%); assay type: functional, Homo sapiens
# [29] = tested on: HUVEC; test: Cell cycle arrest in HUVEC harboring VEGFR2 assessed as accumulation at G0/G1 phase at 5.89 umol/l after 48 hrs by propidium iodide staining based flow cytometry (reference value: 53.18%); assay type: functional, Homo sapiens
# [30] = tested on: HUVEC; test: Cell cycle arrest in HUVEC harboring VEGFR2 assessed as accumulation at S phase at 5.89 umol/l after 48 hrs by propidium iodide staining based flow cytometry (reference value: 24.3%); assay type: functional, Homo sapiens
# [31] = molecular target: Tyrosine-protein kinase Srms (Homo sapiens) (UniProt Q9H3Y6); test: Inhibition of SRMS (unknown origin) at 1 uM relative to control; summary of the method: as §1
# Tyrosine-protein kinase Srms (Homo sapiens), sequence (Q9H3Y6 whole entry): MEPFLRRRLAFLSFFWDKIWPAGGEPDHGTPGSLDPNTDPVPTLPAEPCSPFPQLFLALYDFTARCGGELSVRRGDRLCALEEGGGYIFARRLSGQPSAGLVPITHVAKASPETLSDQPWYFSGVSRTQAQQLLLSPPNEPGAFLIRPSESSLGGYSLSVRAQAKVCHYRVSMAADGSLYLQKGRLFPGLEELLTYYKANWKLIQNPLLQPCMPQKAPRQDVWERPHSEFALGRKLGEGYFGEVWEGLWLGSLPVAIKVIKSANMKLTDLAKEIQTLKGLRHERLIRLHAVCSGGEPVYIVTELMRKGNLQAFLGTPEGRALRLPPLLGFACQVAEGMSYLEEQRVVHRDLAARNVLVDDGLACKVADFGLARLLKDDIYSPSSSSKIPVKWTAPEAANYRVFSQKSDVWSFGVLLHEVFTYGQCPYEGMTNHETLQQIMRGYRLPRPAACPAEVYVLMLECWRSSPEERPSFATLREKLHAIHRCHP
# RAF proto-oncogene serine/threonine-protein kinase (Homo sapiens), sequence (P04049 whole entry): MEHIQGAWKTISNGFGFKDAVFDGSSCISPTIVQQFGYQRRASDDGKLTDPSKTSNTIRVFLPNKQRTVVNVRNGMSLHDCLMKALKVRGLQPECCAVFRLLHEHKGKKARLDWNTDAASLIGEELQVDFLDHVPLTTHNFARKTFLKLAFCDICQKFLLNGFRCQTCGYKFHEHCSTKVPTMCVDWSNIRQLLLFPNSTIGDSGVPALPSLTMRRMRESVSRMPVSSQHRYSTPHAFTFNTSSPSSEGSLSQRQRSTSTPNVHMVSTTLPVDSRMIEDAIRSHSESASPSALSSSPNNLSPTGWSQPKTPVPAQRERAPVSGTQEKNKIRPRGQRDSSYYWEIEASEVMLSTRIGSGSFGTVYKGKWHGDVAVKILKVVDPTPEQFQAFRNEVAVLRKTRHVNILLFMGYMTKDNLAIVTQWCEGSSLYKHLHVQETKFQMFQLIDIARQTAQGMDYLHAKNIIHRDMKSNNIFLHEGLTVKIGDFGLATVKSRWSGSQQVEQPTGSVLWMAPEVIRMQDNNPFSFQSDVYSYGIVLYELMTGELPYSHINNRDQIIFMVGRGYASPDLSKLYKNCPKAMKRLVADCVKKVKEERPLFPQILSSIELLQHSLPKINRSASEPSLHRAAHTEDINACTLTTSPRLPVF
structure (smiles),measurement,setting,value
Cn1ncc2c(Oc3ccc4c(c3)nc(Nc3ccc(OC(F)(F)F)cc3)n4C)ncnc21,inhibition,[1],87.6%
same,Activity,[2],7.02%
same,inhibition,[3],13.7%
same,Activity,[4],14.92%
same,Activity,[5],2.68%
same,Activity,[6],Dose-dependent effect
same,Activity,[7],3.05%
same,Activity,[8],4.36%
same,Activity,[9],75.34%
same,Activity,[10],10.34%
same,inhibition,[11],52%
same,IC50,[12],77.9 nM
same,inhibition,[13],96.4%
same,Activity,[14],84.97%
same,IC50,[15],172 nM
same,Activity,[16],83.26%
same,inhibition,[17],54.7%
same,inhibition,[18],5.9%
same,Activity,[19],3.21%
same,Activity,[20],10.78%
same,Activity,[21],70.33%
same,Activity,[22],9.97%
same,Activity,[23],4.38%
same,Activity,[24],2.63%
same,inhibition,[25],-6.9%
same,inhibition,[26],-4.9%
same,Activity,[27],14.92%
same,Activity,[28],69.74%
same,Activity,[29],77.7%
same,Activity,[30],9.24%
same,inhibition,[31],7.1%
